Reference: ChEMBL document CHEMBL1127428, “Studies of the active conformation of a novel series of benzamide dopamine D2 agonists” (J Med Chem, 1994)
Active and inactive are the calls of the source. No cut-off for these calls is given here.

Experiments:
[1] = (§1) Tested in vitro for intrinsic activity relative to quinpirole
Outline: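 GH4C1 cells transfected with human D2 receptor (long form); agonism read as inhibition of forskolin-stimulated cAMP accumulation. Intrinsic activity = maximal response relative to the full D2 agonist quinpirole (set at 1.0).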

D(2) dopamine receptor [2] = biological target: D(2) dopamine receptor (Homo sapiens, UniProt P14416); experiment: In vitro inhibition of forskolin-stimulated cAMP accumulation in GH4C1 cells transfected with the human Dopamine D2 receptor; format: functional, cell-based, GH4-C1
Sequence of D(2) dopamine receptor (Homo sapiens, UniProt P14416) (P14416 whole entry): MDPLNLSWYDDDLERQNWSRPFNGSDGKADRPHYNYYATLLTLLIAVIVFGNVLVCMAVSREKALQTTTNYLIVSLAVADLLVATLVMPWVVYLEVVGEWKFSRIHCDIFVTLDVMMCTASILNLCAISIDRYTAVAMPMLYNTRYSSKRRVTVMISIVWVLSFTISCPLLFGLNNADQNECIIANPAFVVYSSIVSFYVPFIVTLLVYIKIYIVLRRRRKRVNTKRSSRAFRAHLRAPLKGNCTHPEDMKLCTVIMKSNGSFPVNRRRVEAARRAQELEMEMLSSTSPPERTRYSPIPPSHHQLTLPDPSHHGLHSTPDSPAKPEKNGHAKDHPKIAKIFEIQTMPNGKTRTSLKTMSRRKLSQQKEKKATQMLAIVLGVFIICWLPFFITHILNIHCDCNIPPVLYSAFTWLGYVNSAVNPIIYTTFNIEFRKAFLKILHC

D(2) dopamine receptor [3] = biological target: D(2) dopamine receptor (Rattus norvegicus, UniProt P61169); experiment: Binding affinity towards Dopamine D2 receptor from rat striatal membranes, using [3H]- spiperone as radioligand
Sequence of D(2) dopamine receptor (Rattus norvegicus, UniProt P61169) (P61169 whole entry): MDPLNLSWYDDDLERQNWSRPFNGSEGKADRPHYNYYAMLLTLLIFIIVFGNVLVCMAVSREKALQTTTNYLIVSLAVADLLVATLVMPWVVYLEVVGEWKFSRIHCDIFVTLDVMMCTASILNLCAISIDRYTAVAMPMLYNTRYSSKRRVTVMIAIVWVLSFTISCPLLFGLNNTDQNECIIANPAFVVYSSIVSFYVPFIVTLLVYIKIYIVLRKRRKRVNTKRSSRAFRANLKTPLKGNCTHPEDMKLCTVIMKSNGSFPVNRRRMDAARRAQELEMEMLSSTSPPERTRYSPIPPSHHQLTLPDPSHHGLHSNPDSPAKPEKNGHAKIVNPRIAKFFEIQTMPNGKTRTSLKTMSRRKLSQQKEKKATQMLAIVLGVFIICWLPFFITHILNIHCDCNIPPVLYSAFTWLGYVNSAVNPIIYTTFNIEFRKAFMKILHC
Outline: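 Displacement of [3H]spiperone (0.2 nM, final) from rat striatal membranes; nonspecific binding defined with (+)-butaclamol (1 μM). Four to six concentrations, each run in triplicate; IC50 obtained by nonlinear regression.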

Mus musculus [4] = organism: Mus musculus; experiment: Tested for the inhibition of Spontaneous locomotor activity; format: functional
Outline: (§2)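 Mice dosed ip, then immediately tested for 1 h of exploratory locomotion in darkened cylindrical photobeam chambers. Activity expressed as percent of vehicle-treated animals. ED50 (95% confidence range) derived from three to six doses, 6–18 animals per dose.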

[5] = as §1; format: ADME
Outline: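 Human D2 receptor (long form) expressed by transfection in GH4C1 cells. Agonism was read as inhibition of forskolin-stimulated cAMP accumulation. Intrinsic activity was the maximal response expressed relative to the maximal response of the full D2 agonist quinpirole.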

Mus musculus [6] = experiment: Tested for the inhibition of Spontaneous locomotor activity; Not active, ED50 > 30 mg/kg; format: functional, organism-based; parameters: dose 30 mg/kg; outline: as §2

Row | SMILES | Intrinsic activity [1] | EC50 (D(2) dopamine receptor [2]) [nM] | IC50 (D(2) dopamine receptor [3]) [nM] | ED50 (Mus musculus [4]) [mg/kg] | Intrinsic activity [5] | ED50 (Mus musculus [6])
1 | O=C(N[C@H]1CC[C@H](CCN2CCN(c3ccccn3)CC2)CC1)c1ccccc1 | 0.83 | 4.9 | 443 | 0.16 | – | –
2 | CCCN1CCC[C@@H]2Cc3n[nH]cc3C[C@H]21 (single isomer, unassigned) [QUINPIROLE] | – | – | – | – | 1 | –
3 | O=C(N[C@H]1CC[C@H]2C[C@H](N3CCN(c4ccccn4)CC3)CC[C@@H]2C1)c1ccccc1 | – | > 1000 | 7100 | – | – | inactive
4 | O=C(N[C@@H]1CC[C@H]2C[C@H](N3CCN(c4ccccn4)CC3)CC[C@@H]2C1)c1ccccc1 | – | > 1000 | 5800 | 14.3 | – | –

The remaining compounds from weak to strong by EC50 (D(2) dopamine receptor [2]), led by results:

Row | Intrinsic activity [1] | EC50 (D(2) dopamine receptor [2]) [nM] | IC50 (D(2) dopamine receptor [3]) [nM] | SMILES | ED50 (Mus musculus [4]) [mg/kg] | Intrinsic activity [5] | ED50 (Mus musculus [6])
5 | 0.63 | 240 | 1100 | O=C(N[C@H]1CC[C@H]2C[C@@H](N3CCN(c4ccccn4)CC3)CC[C@@H]2C1)c1ccccc1 | 6.9 | – | –
6 | 0.98 | 10.4 | 72.7 | O=C(N[C@@H]1CC[C@H]2C[C@@H](N3CCN(c4ccccn4)CC3)CC[C@@H]2C1)c1ccccc1 | 0.1 | – | –
